RAM inhibit: inhibitors of the yeast RAM network | S. cerevisiae dse1pr::URA3 reporter, 5-FOA growth OD615, 2 d; analog-sensitive cbk1-as2 kinase mutant strain | inhibition, % at 50 µM | 190,000 compounds, 1.8% hits;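 active means inhibition above a set limit, 3 SD over mean compound inhibition, cut at about 8.4% in these data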;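 further: inhibition rescues growth on 5-FOA so higher OD means more RAM inhibition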
WT yeast gro inh: growth inhibition of WT yeast, mitochondrial fusion screen; mitochondrial fusion phenotypic screen, WT strain; inhibition, % at 10 µM; 190,000 compounds, 2.1% hits; AID 1362; in the data active means inhibition above about 58%; tested in S. cerevisiae
ABCG2 block: blocks JC-1 efflux by human ABCG2 transporter. IgMXP3 cells, flow cytometry. inhibition, % at 6.6 µM. 190,000 compounds, 0.1% hits;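 active means inhibition above 80%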
Target sequence (Q9UNQ0 whole entry, looked up): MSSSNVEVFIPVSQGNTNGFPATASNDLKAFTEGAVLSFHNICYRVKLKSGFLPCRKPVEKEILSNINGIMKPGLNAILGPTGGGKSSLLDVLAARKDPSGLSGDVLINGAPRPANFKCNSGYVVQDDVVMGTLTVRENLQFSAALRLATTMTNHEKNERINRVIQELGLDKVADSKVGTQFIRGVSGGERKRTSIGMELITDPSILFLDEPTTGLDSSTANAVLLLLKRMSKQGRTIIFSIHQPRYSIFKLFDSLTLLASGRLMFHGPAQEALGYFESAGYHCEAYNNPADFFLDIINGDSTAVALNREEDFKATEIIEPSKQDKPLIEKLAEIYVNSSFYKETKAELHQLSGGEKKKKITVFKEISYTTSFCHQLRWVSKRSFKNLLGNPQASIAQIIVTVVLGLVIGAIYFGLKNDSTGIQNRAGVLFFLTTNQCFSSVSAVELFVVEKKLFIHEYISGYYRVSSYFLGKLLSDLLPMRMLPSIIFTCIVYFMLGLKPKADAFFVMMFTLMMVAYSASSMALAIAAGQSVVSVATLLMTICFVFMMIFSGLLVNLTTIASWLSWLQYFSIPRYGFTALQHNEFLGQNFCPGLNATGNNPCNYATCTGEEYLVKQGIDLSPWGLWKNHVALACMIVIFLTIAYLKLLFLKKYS
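Test system: IgMXP3 cells (ABCG2) mixed with DDAO far-red-labelled CCRF-Adr cells (ABCB1). Reagent: JC-1 transporter substrate. Compound dosing: single test compound dose, 6.6 µM final. Times: 10 min compound exposure, 25 °C. Detection: flow cytometry of retained JC-1 fluorescence. Read-out basis: efflux inhibition in percent versus controls. Controls: nicardipine and DMSO wells.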
ABCB1 block: human ABCB1 inhibition, ABCG2 as counter-screen | P08183 | CCRF-Adr cells, JC-1 efflux, flow cytometry | inhibition, % at 6.6 µM | 190,000 compounds, 0.067% hits; in the data active means inhibition above about 40%;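 further: higher value means more JC-1 retained so stronger ABCB1 efflux block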
L major viab: Leishmania major promastigote growth inhibition; Leishmania major promastigotes, resazurin fluorescence viability; inhibition, % at 10 µM; 200,000 compounds, 9% hits; in the data active means inhibition above about 50%;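 further: promastigotes grown with compound for 44 hours at 28 °C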
A number is an active result; 0 = inactive; - = not tested or not shown. Rows were chosen to be rich in hits. Some 12% of all compounds tested hit in one or more screens of this group.

SMILES	RAM inhibit	WT yeast gro inh	ABCG2 block	ABCB1 block	L major viab
Cc1ccc(C(C)C)c(OCc2nn(CC(=O)c3ccc(OC(F)F)cc3)c3[n+]2CCCCC3)c1	0	0	0	0	99
CC(=O)N(C)c1ccc(NC(=O)C(Sc2ccccc2)c2ccccc2)cc1 (configuration not stated)	0	0	0	0	0
O=C(NCCc1c[nH]c2ccccc12)C(=O)NCC(c1ccco1)N1CCN(c2ccccc2F)CC1 (configuration not stated)	0	0	0	0	75.6
COc1cc(OC)cc(C(=O)NCC(=O)OCC(=O)/C=C2/N(C)c3ccccc3C2(C)C)c1	0	0	0	0	0
Cc1ccc(N=C2SC(C(=O)Nc3ccc(OC(F)(F)F)cc3)C(N)=C2C(=O)Nc2c(C)cc(C)cc2C)cc1 (configuration not stated)	0	0	0	0	0
Brc1ccc(-c2nnc3sc(CNCc4ccc5c(c4)OCO5)cn23)cc1	0	0	0	0	85
Cc1ccnc(NC(=O)CSc2nnc3c(n2)[nH]c2ccccc23)c1	0	0	0	0	0
CCc1ccc(OCC(=O)Nc2cc(S(=O)(=O)CC)ccc2O)cc1	0	0	0	0	0
Cc1[nH]c2ccccc2c1C(O)CN1CCN(c2cccc(C(F)(F)F)c2)CC1 (configuration not stated)	0	0	0	0	60
CCCN1C/C(=C/c2ccc3c(c2)OCO3)C(=O)/C(=C/c2ccc3c(c2)OCO3)C1	0	0	0	0	100.3
FC(F)(F)c1cc(-c2ccc(Cl)cc2)nc(NCc2cccnc2)n1	0	0	0	0	0
CC(=O)c1ccc(C(=O)N2CCCC(CCC(=O)N(C)CCc3ccccn3)C2)s1 (configuration not stated)	0	0	0	0	0
CCCn1c(=O)c2ccccc2n2c(SCc3cc(=O)oc4ccc5ccccc5c34)nnc12	0	0	0	0	62
CCCC(C)C(=O)Nc1ccc(F)c(Cl)c1 (configuration not stated)	0	0	0	0	0
Cc1ccc(-c2[nH]c(-c3ccc(Cl)cc3)nc2SCC(=O)NCC2CCCO2)cc1 (configuration not stated)	0	0	0	0	70
COc1ccc(-n2cc(CNCC3CCOCC3)c(-c3cccc(F)c3)n2)cc1	0	0	0	0	87
COc1cc(C)c(Br)cc1S(=O)(=O)NCCN1CCOCC1	0	0	0	0	0
COc1ccccc1N(C(=O)c1ccncc1)c1nc(-c2ccc([N+](=O)[O-])cc2)cs1	0	0	0	-	98.7
NS(=O)(=O)c1ccc(CCNC(=O)c2ccc(C#CC3(O)CCCCC3)cc2)cc1	0	0	0	0	0
Cc1nc(N2CCN(Cc3ccccc3)CC2)[nH]c(=O)c1C	-	-	-	-	0
Clc1cccc(CSc2nnc(-c3sccc3-n3cccc3)o2)c1	8.9	0	0	0	0
COc1cc(CNCCN2CCOCC2)ccc1OCc1ccccc1Cl	0	0	0	0	92
CN1CCN(C2=Cc3ccc(Cl)cc3Sc3ccc(F)cc32)CC1	0	0	0	0	95.4
COc1ccc2cc3c(N)nn(C(=O)C4CCC(C(C)(C)C)CC4)c3nc2c1 (configuration not stated)	0	92	0	0	0
COc1ccc(NS(=O)(=O)c2cccc(NC(=O)CCS(=O)(=O)c3ccccc3)c2)cc1	0	0	0	0	0
SMILES	RAM inhibit	WT yeast gro inh	ABCG2 block	ABCB1 block	L major viab
COc1cc(CNCc2ccccn2)ccc1OCc1ccccc1Cl	0	0	0	0	94
Cc1cccc2cc(CN(CC3CCCO3)C(c3nnnn3Cc3ccco3)C(C)C)c(=O)[nH]c12 (configuration not stated)	0	0	0	0	50
CCCCNC(=S)Nc1ccccc1Cc1ccccc1	0	73	0	0	0
Cc1c(CCOC(=O)C23CC4CC(CC(C4)C2)C3)sc[n+]1CC#N	0	0	0	0	0
O=C(O)CCNC(=O)C12CC3CC(CC(C3)C1)C2	0	0	0	0	0
COc1ccc(NS(=O)(=O)c2cc(NC(=O)CNC(=O)c3cccc(OC)c3)ccc2C)cc1	0	0	0	0	61.0
CC1=NN(c2ccc(Cl)cc2)C(=O)/C1=C\c1cccn1-c1ccc(S(N)(=O)=O)cc1	0	81	0	0	50
COC(=O)c1ccc(-c2noc(CN(Cc3ccncc3)CC3CCCO3)n2)cc1 (configuration not stated)	0	0	0	0	71
OCC1(Cc2ccccc2)CCCN(Cc2ccn[nH]2)C1 (configuration not stated)	0	0	0	0	0
Cc1[nH]nc2c1C(c1cccs1)C1=C(CC(C)(C)CC1=O)N2 (configuration not stated)	0	0	0	0	0
COc1ccc(-c2nnc(SCc3c(C)noc3C)o2)cc1	0	0	0	0	0
CCOc1ccc(S(=O)(=O)Nc2nc3ccccc3nc2N2CCN(C)CC2)cc1	0	0	0	0	100
O=C(CC1SC(=Nc2ccc(OC(F)F)cc2)N(CCN2CCOCC2)C1=O)Nc1ccc(F)cc1F (configuration not stated)	0	0	0	0	62.0
O=C(CNCc1ccc(F)cc1)Nc1ccccc1[N+](=O)[O-]	0	0	0	0	0
O=C1NC2(CCCCC2)C(=O)N1Cc1cccc(C(F)(F)F)c1	0	0	0	0	98
Cc1ccc(NC(=O)CSc2ccc(-c3cccnc3)nn2)cc1Cl	0	0	0	0	0
COc1ccc(C)c2sc(N(CCCN(C)C)C(=O)c3ccc(S(=O)(=O)N(C)C)cc3)nc12	0	0	0	0	73.5
O=C(NCc1ccccc1)C1(c2cccc(F)c2)CCCC1	0	0	0	0	0
CC1(C)C/C(=N\NC(=S)Nc2ccccc2F)c2cc(O)ccc2O1	0	0	0	0	80
CCN1CCS/C1=C/C=C/C1=[N+](CC)CCS1	0	0	0	0	100
c1ccc(COc2cccc(CNCc3cccnc3)c2)cc1	0	0	0	0	98
CC(=O)c1cc(N2CCOCC2)ccc1[N+](=O)[O-]	0	0	0	0	0
COc1cccc(NC(=S)/C(=C(\[O-])c2cc(C)n(-c3ccccc3F)c2C)[n+]2ccc(N(C)C)cc2)c1	0	0	0	0	0
CCCC(c1nnnn1Cc1ccc(F)cc1)N1CCN(C2CCCCC2)CC1 (configuration not stated)	0	0	0	0	71.6
O=C(NC1CCCCC1)C(c1ccc(O)cc1)N(CC1CCCO1)C(=O)C1COc2ccccc2O1 (configuration not stated)	0	0	0	0	50
Cc1ccc(NC(=O)c2ccc(N/N=C/c3cccc(O)c3)c([N+](=O)[O-])c2)cc1	9.0	0	0	0	0

Source: PubChem BioAssay (several laboratories)
